PubChem BioAssay
Calls of active or inactive are those of the source.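 The calls were made as follows, unless noted: active = Her2 level under about 52% in both replicate screens, with viability over 70% of control (limit read from the data); inconclusive = Her2 under the limit in one screen only, or viability under 70%; inactive = Her2 level above the set limit.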

Key:
[1] = reducers of endogenous Her2 protein level, primary screen, SKBR3 breast tumor cells, AlphaScreen, ATP viability (AID 461); settings: 18-24 h, measured here: SKBR3 viability, ATP luminescence, at 10 µM;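 as to Her2 level: lower value means less Her2 protein in the cells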;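 as to viability: percent of carrier control wells set as 100% viability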
[2] = target: Receptor tyrosine-protein kinase erbB-2 (Homo sapiens) (UniProt P04626); experiment: as above; settings: 18-24 h, at 10 µM, stronger effect = lower value
Chain of Receptor tyrosine-protein kinase erbB-2 (Homo sapiens) (P04626 whole entry, looked up): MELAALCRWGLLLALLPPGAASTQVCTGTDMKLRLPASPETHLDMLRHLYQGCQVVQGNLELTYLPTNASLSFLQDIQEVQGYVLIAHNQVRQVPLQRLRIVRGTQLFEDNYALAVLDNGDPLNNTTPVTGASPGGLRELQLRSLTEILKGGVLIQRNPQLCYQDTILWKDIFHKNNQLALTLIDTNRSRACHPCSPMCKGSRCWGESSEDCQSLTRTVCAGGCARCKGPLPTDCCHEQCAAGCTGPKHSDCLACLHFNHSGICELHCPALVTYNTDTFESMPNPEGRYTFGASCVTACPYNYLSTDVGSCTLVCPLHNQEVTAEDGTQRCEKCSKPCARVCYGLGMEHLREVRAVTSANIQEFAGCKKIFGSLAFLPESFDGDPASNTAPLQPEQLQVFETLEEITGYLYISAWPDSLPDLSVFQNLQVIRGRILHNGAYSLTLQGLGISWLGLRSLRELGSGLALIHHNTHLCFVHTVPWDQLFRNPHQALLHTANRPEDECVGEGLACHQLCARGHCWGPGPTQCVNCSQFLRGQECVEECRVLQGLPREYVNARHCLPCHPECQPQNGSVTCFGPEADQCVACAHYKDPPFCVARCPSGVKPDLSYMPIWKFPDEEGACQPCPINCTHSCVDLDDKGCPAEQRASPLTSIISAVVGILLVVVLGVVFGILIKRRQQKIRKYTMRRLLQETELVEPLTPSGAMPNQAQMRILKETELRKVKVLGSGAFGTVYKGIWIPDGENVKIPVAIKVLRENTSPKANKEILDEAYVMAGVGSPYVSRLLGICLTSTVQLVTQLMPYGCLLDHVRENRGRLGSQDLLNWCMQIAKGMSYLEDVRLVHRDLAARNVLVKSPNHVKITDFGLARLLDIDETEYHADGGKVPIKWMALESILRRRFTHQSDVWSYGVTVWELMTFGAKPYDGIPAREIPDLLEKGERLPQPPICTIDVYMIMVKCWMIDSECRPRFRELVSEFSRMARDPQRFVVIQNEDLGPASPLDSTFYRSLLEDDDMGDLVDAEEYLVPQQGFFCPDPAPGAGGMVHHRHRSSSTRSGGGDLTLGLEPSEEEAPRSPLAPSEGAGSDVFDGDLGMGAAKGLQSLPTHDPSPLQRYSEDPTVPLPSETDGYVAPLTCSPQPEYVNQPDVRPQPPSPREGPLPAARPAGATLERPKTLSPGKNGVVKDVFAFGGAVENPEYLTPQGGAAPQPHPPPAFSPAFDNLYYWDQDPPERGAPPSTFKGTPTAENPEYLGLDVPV

[3] = SK-BR-3 cell growth inhibitors, pilot screen, 24 h, human (AID 572;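 active = viability at or below 10% of carrier control in both of two separate runs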;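 also: compound exposure lasted between 18 and 24 h rather than exactly 24 h; 100% = carrier-treated control wells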); settings: SK-BR-3 viability, CellTiter-Glo luminescence, at 10 µM, stronger effect = lower value
[4] = HUVEC growth inhibition – cell-based, human, primary screen (AID 575;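 active = viability at or below 30% in both replicate assays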;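 also: 100% = median of untreated cell wells with 0.1% DMSO on each plate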); settings: HUVEC proliferation, CellTiter-Glo luminescence, 72 h; at 10 µM; stronger effect = lower value
Procedure, shortened: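 Material: primary human umbilical vein endothelial cells / Schedule: 72 h exposure, 37 °C, 5% CO2, 30 min RT equilibration / Signal: ATP-based CellTiter-Glo luminescent read / Read-out basis: percent of median DMSO-control luminescence / Control set: 32 DMSO-only cell-control wells (high), 32 MePR drug-control wells (low) per plate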

[5] = growth inhibitors of H69AR lung tumor, primary screen, human, duplicate replicates (AID 580;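 active = viability at or under a set limit in both replicates, limit being median viability minus 3 SD, cut at about 48% in these data, passing the limit was not always enough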;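 also: 100% = mean luminescence of untreated wells and 0% = no signal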); settings: H69AR lung tumor cells viability, ATP luminescence, 72 h; at 10 µM; stronger effect = lower value
[6] = reversal of MRP1-mediated doxorubicin resistance, pilot screen, H69AR cells, doxorubicin co-treatment (AID 601;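 active = viability loss from added drug above about 55%, and viability with drug at most 40%, in both replicates, limit read from the data, passing the limit was not always enough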); settings: CellTiter-Glo, 72 h, at 10 µM; for differential viability (reversal): stronger effect = higher value
[7] = 384-well plate pilot, post-Golgi transport modulator project, inhibition of yeast transport mutant growth (AID 636; in the data active = inhibition above about 31%); settings: absorbance 615 nm, about 18 h, stronger effect = higher value
[8] = growth suppression of yeast trafficking mutant, preliminary HTS, modulators of trafficking downstream of Golgi apparatus project, 1536-format plate, OD 615 nm (AID 637; in the data active = inhibition above about 30%); settings: yeast transport mutant growth, absorbance 615 nm, 18 h; stronger effect = higher value
[9] = H69AR cells + 2 uM doxorubicin, measured here: viability with 2 uM doxorubicin, stronger effect = lower value
[10] = H69AR cells, compound alone cytotoxicity

Row | SMILES | viability [1] | Her2 level [2] | viability [3] | viability [4] | viability [5] | differential viability (reversal) ([6]; H69AR cells + 2 uM doxorubicin) | viability [6, 9] | viability [6, 10] | inhibition [7] | inhibition [8]
1 | CC(NO)C(C)(C)NO (stereo not given) | 92% | 101% (inactive) | 92% (inactive) | 92.3% (inactive) | 100% (inactive) | 11.2% (inactive) | 89.2% | 100% | -2.67% (inactive) | 12.1% (inactive)
2 | Fc1ccc(-n2c(Cc3ccccc3)nnc2SCc2nc(-c3cccs3)no2)cc1 | 99.5% | 92.5% (inactive) | 99.5% (inactive) | 73.1% (inactive) | 94.1% (inactive) | 17.9% (inactive) | 76.2% | 94.1% | -3.73% (inactive) | -0.98% (inactive)
3 | O=C(OCc1ccc2c(c1)OCO2)c1ccc(S(=O)(=O)N2CCCCC2)cc1 | 75.5% | 84% (inactive) | 75.5% (inactive) | 57.9% (inactive) | 81.9% (inactive) | 0.615% (inactive) | 81.3% | 81.9% | -0.77% (inactive) | -2.5% (inactive)
4 | COC(=O)n1c(=S)oc2cc(Cl)ccc21 | 102% | 102% (inactive) | 102% (inactive) | 62.7% (inactive) | 93.6% (inactive) | 3.97% (inactive) | 89.6% | 93.6% | 0.26% (inactive) | 25.6% (inactive)
5 | Cn1c2c(c(=O)n(C)c1=O)C(c1cccc(Br)c1)C1C(=O)c3ccccc3C1=N2 (stereo not given) | 103% | 97.5% (inactive) | 103% (inactive) | 72.5% (inactive) | 40.6% (active) | 5.16% (inactive) | 35.4% | 40.6% | 0.27% (inactive) | 1.43% (inactive)
6 | O=C(CS(=O)CC(=O)Nc1cccc2c1CCCC2)Nc1ccc(F)cc1 (stereo not given) | 114% | 103% (inactive) | 114% (inactive) | 88.3% (inactive) | 102% (inactive) | 4.67% (inactive) | 97.8% | 102% | -6.93% (inactive) | 4.1% (inactive)
7 | COCc1nnc(NC(=O)CCCOc2ccccc2)s1 | 107% | 92% (inactive) | 107% (inactive) | 85.6% (inactive) | 98.5% (inactive) | 10.4% (inactive) | 88.1% | 98.5% | -6.53% (inactive) | -3.97% (inactive)
8 | c1ccc(-c2noc(C3CCCCC3)n2)nc1 | 91% | 96.5% (inactive) | 91% (inactive) | 114% (inactive) | 102% (inactive) | 11.2% (inactive) | 90.4% | 102% | 0.82% (inactive) | -2.7% (inactive)
9 | COc1ccc(Br)cc1C(=O)Nc1nnn(C)n1 | 81.5% | 106% (inactive) | 81.5% (inactive) | 106% (inactive) | 104% (inactive) | 10.9% (inactive) | 93.2% | 104% | 3.95% (inactive) | 30.5% (active)
10 | CCCC(=O)N1c2ccccc2NC2=C(C(=O)CCC2)C1c1ccc(F)cc1 (stereo not given) | 98.5% | 78% (inactive) | 98.5% (inactive) | 96.9% (inactive) | 91.6% (inactive) | -0.1% (inactive) | 91.7% | 91.6% | -0.14% (inactive) | 3.81% (inactive)
11 | N#CC1=C(SCC(=O)NC2CCCCC2)NC(=O)CC1c1ccco1 (stereo not given) | 113% | 98% (inactive) | 113% (inactive) | 74.8% (inactive) | 30.6% (active) | -52.5% (inactive) | 83.1% | 30.6% | -6.53% (inactive) | 0.97% (inactive)
12 | O=C(CSc1nccn1-c1cccc(Cl)c1)NC1CCCC1 | 95.5% | 86% (inactive) | 95.5% (inactive) | 95.5% (inactive) | 111% (inactive) | 10.3% (inactive) | 101% | 111% | 0.91% (inactive) | 14.1% (inactive)
13 | Nc1nc2sc3c(c2c(=O)s1)CCCC3 | 112% | 108% (inactive) | 112% (inactive) | 60.3% (inactive) | 74.7% (inactive) | -3.39% (inactive) | 78.1% | 74.7% | -2.24% (inactive) | 1.31% (inactive)
14 | CCn1c(C(=O)N2CCC(C(=O)NCc3ccc4c(c3)OCO4)CC2)cc2sccc21 | 89% | 77.5% (inactive) | 89% (inactive) | 96.7% (inactive) | 89.6% (inactive) | 4.37% (inactive) | 85.3% | 89.6% | -2.93% (inactive) | 1.64% (inactive)
15 | Cc1ccc(CN2C(=O)CCC2C(=O)NCC2CCCO2)cc1 (stereo not given) | 90% | 81% (inactive) | 90% (inactive) | 82.8% (inactive) | 103% (inactive) | 5.64% (inactive) | 97.3% | 103% | -1.45% (inactive) | 3.55% (inactive)
16 | COc1ccc(-n2nnnc2-c2cccc(OC)c2)cc1 | 102% | 87.5% (inactive) | 102% (inactive) | 45.3% (inactive) | 34.5% (active) | -26.5% (inactive) | 61.1% | 34.5% | -5.95% (inactive) | -1% (inactive)
17 | Cc1[nH]c2ccccc2c(=O)c1CN(C)Cc1ccccc1 | 92.5% | 95% (inactive) | 92.5% (inactive) | 100% (inactive) | 91.8% (inactive) | 2.49% (inactive) | 89.3% | 91.8% | -4.21% (inactive) | -0.98% (inactive)
18 | O=C(NCc1ccco1)C(c1ccco1)N(C(=O)Cn1nnc2ccccc21)c1ccc2c(c1)CCC2 (stereo not given) | 95.5% | 92.5% (inactive) | 95.5% (inactive) | 89.7% (inactive) | 99.8% (inactive) | 8.6% (inactive) | 91.2% | 99.8% | -2.8% (inactive) | -5.97% (inactive)
19 | Cc1cccc(C)c1NC(=O)CC(NCc1ccco1)C(=O)O (stereo not given) | 116% | 85% (inactive) | 116% (inactive) | 118% (inactive) | 109% (inactive) | 13.5% (inactive) | 95.8% | 109% | -7.7% (inactive) | -2.67% (inactive)
20 | CCOc1ccccc1NC(=O)N1C2CCCC1CC(NC(=O)C1CC1)C2 (stereo not given) | 102% | 95% (inactive) | 102% (inactive) | 107% (inactive) | 96.8% (inactive) | 6.77% (inactive) | 90% | 96.8% | -6% (inactive) | 2.58% (inactive)
21 | Cc1ccc2nc(NC(=O)C3CCCN(S(=O)(=O)c4cnc[nH]4)C3)sc2c1 (stereo not given) | 96.5% | 92% (inactive) | 96.5% (inactive) | 98% (inactive) | 81.9% (inactive) | -9.05% (inactive) | 90.9% | 81.9% | -2.67% (inactive) | -3.11% (inactive)
22 | CCOC(=O)c1ccc(NC(=O)CSc2ncccn2)cc1 | 104% | 112% (inactive) | 104% (inactive) | 85.9% (inactive) | 96.9% (inactive) | 2.45% (inactive) | 94.5% | 96.9% | -0.53% (inactive) | 4.26% (inactive)
23 | O=C(Nc1ccccc1)N(O)c1ccc(Cl)cc1 | 93% | 79% (inactive) | 93% (inactive) | 88.5% (inactive) | 89.7% (inactive) | 11.8% (inactive) | 77.9% | 89.7% | -2.11% (inactive) | -4.5% (inactive)
24 | Cc1ccc(NC(=O)C2CCCN(S(=O)(=O)c3cnc[nH]3)C2)c(Br)c1 (stereo not given) | 88.5% | 92% (inactive) | 88.5% (inactive) | 88.1% (inactive) | 101% (inactive) | 8.17% (inactive) | 93.3% | 101% | -0.93% (inactive) | -1.97% (inactive)
25 | COc1ccc(C2CC(c3ccc(Cl)cc3)Nc3nc(NC(=O)c4ccco4)nn32)cc1 (stereo not given) | 90.5% | 78% (inactive) | 90.5% (inactive) | 66.3% (inactive) | 81.2% (inactive) | -9.39% (inactive) | 90.6% | 81.2% | -5.07% (inactive) | 2.46% (inactive)
